In brackets after ≈: the same amount, converted by molar mass. Activity calls are given as the source filed them. The calls are words filed in the database; no cut-off is given here.
Experiments:
[1] = system: Salmonella typhimurium; experiment: Antimicrobial activity against Salmonella Typhimurium at 10 ug after 24 hrs by disk diffusion method; format: functional, Salmonella enterica subsp. enterica serovar Typhimurium; conditions: Salmonella enterica, read-out: IZ
Summary of the method: (§1)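 Inoculum made in 0.85% saline against McFarland standard, swabbed evenly onto nutrient agar; sterile filter-paper discs set equidistant and loaded with equal volumes of drug at varying amounts; zone of inhibition measured after 24 h at 37 °C; ciprofloxacin reference.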

[2] = system: Klebsiella pneumoniae; experiment: Antimicrobial activity against Klebsiella pneumoniae at 15 ug after 24 hrs by disk diffusion method; format: functional; conditions: read-out: IZ; summary of the method: as §1
[3] = system: Staphylococcus aureus; experiment: Antimicrobial activity against Staphylococcus aureus at 15 ug after 24 hrs by disk diffusion method; format: functional; conditions: read-out: IZ; summary of the method: as §1
[4] = system: Escherichia coli; experiment: Inhibition of DNA gyrase gene expression in Escherichia coli assessed as decrease in band intensity by RT-PCR amplification
Summary of the method: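 E. coli treated with drug; total RNA from cells sampled up to 24 h; 2 µg RNA to cDNA with MMLV reverse transcriptase; gyrase gene PCR (94 °C 4 min initial denaturation, 72 °C 7 min final extension); products on agarose gel, band intensity normalized to GAPDH; untreated cells as negative control.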

[5] = Inhibition of DNA gyrase assessed as pBR322 DNA relaxation at 1 uM
Summary of the method: (§2)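 Relaxation without ATP: gyrase (60 nM) with supercoiled pBR322 DNA (6 nM) and drug at […] for 1 h at 37 °C; relaxation judged by gel. Ciprofloxacin, novobiocin and nalidixic acid comparators.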

[6] = system: Escherichia coli; experiment: Antimicrobial activity against Escherichia coli at 25 ug after 24 hrs by disk diffusion method; format: functional; conditions: read-out: IZ; summary of the method: as §1
[7] = system: Bacillus subtilis; experiment: Antimicrobial activity against Bacillus subtilis at 25 ug after 24 hrs by disk diffusion method; format: functional; conditions: read-out: IZ; summary of the method: as §1
[8] = system: Salmonella typhimurium; experiment: Antimicrobial activity against Salmonella Typhimurium at 25 ug after 24 hrs by disk diffusion method; format: functional, Salmonella enterica subsp. enterica serovar Typhimurium; conditions: Salmonella enterica, read-out: IZ; summary of the method: as §1
[9] = system: Pseudomonas aeruginosa; experiment: Antimicrobial activity against Pseudomonas aeruginosa at 15 ug after 24 hrs by disk diffusion method; format: functional; conditions: read-out: IZ; summary of the method: as §1
[10] = system: Klebsiella pneumoniae; experiment: Antimicrobial activity against Klebsiella pneumoniae at 20 ug after 24 hrs by disk diffusion method; format: functional; conditions: read-out: IZ; summary of the method: as §1
[11] = system: Salmonella typhimurium; experiment: Antimicrobial activity against Salmonella Typhimurium at 15 ug after 24 hrs by disk diffusion method; format: functional, Salmonella enterica subsp. enterica serovar Typhimurium; conditions: Salmonella enterica, read-out: IZ; summary of the method: as §1
[12] = system: Bacillus subtilis; experiment: Antimicrobial activity against Bacillus subtilis by broth microdilution assay; format: functional
Summary of the method: (§3)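 Broth microdilution per NCCLS 1997 in 96-well plate; final inoculum 10^5 cfu/mL; incubated 35.7 °C in air 18–20 h; MIC read as lowest concentration with no visible growth.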

[13] = system: Bacillus subtilis; experiment: Antimicrobial activity against Bacillus subtilis at 15 ug after 24 hrs by disk diffusion method; format: functional; conditions: read-out: IZ; summary of the method: as §1
[14] = system: Klebsiella pneumoniae; experiment: Antimicrobial activity against Klebsiella pneumoniae at 25 ug after 24 hrs by disk diffusion method; format: functional; conditions: read-out: IZ; summary of the method: as §1
[15] = system: Escherichia coli; experiment: Antimicrobial activity against Escherichia coli at 5 ug after 24 hrs by disk diffusion method; format: functional; conditions: read-out: IZ; summary of the method: as §1
[16] = system: Pseudomonas aeruginosa; experiment: Antimicrobial activity against Pseudomonas aeruginosa at 10 ug after 24 hrs by disk diffusion method; format: functional; conditions: read-out: IZ; summary of the method: as §1
[17] = system: Pseudomonas aeruginosa; experiment: Antimicrobial activity against Pseudomonas aeruginosa at 5 ug after 24 hrs by disk diffusion method; format: functional; conditions: read-out: IZ; summary of the method: as §1
[18] = system: Salmonella typhi; experiment: Antimicrobial activity against Salmonella typhi by broth microdilution assay; format: functional, Salmonella enterica subsp. enterica serovar Typhi; conditions: Salmonella enterica
Summary of the method: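 Broth microdilution in 96-well plates following the NCCLS 1997 protocol. Final inoculum was 10^5 cfu/mL, with a control organism run alongside. Plates were incubated at 35.7 °C in air for 18–20 h. MIC is the lowest concentration with no visible growth.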

[19] = system: Klebsiella pneumoniae; experiment: Antimicrobial activity against Klebsiella pneumoniae at 5 ug after 24 hrs by disk diffusion method; format: functional; conditions: read-out: IZ; summary of the method: as §1
[20] = system: Staphylococcus aureus; experiment: Antimicrobial activity against Staphylococcus aureus by broth microdilution assay; format: functional; summary of the method: as §3
[21] = system: Staphylococcus aureus; experiment: Antimicrobial activity against Staphylococcus aureus at 25 ug after 24 hrs by disk diffusion method; format: functional; conditions: read-out: IZ; summary of the method: as §1
[22] = system: Staphylococcus aureus; experiment: Antimicrobial activity against Staphylococcus aureus at 20 ug after 24 hrs by disk diffusion method; format: functional; conditions: read-out: IZ; summary of the method: as §1
[23] = system: Bacillus subtilis; experiment: Antimicrobial activity against Bacillus subtilis at 20 ug after 24 hrs by disk diffusion method; format: functional; conditions: read-out: IZ; summary of the method: as §1
[24] = system: Staphylococcus aureus; experiment: Antimicrobial activity against Staphylococcus aureus at 5 ug after 24 hrs by disk diffusion method; format: functional; conditions: read-out: IZ; summary of the method: as §1
[25] = system: Pseudomonas aeruginosa; experiment: Antimicrobial activity against Pseudomonas aeruginosa at 25 ug after 24 hrs by disk diffusion method; format: functional; conditions: read-out: IZ; summary of the method: as §1
[26] = system: Escherichia coli; experiment: Antimicrobial activity against Escherichia coli by broth microdilution assay; format: functional; summary of the method: as §3
[27] = system: Salmonella typhimurium; experiment: Antimicrobial activity against Salmonella Typhimurium at 20 ug after 24 hrs by disk diffusion method; format: functional, Salmonella enterica subsp. enterica serovar Typhimurium; conditions: Salmonella enterica, read-out: IZ; summary of the method: as §1
[28] = system: Pseudomonas aeruginosa; experiment: Antimicrobial activity against Pseudomonas aeruginosa by broth microdilution assay; format: functional; summary of the method: as §3
[29] = system: Staphylococcus aureus; experiment: Antimicrobial activity against Staphylococcus aureus at 10 ug after 24 hrs by disk diffusion method; format: functional; conditions: read-out: IZ; summary of the method: as §1
[30] = system: Klebsiella pneumoniae; experiment: Antimicrobial activity against Klebsiella pneumoniae at 10 ug after 24 hrs by disk diffusion method; format: functional; conditions: read-out: IZ; summary of the method: as §1
[31] = system: Salmonella typhimurium; experiment: Antimicrobial activity against Salmonella Typhimurium at 5 ug after 24 hrs by disk diffusion method; format: functional, Salmonella enterica subsp. enterica serovar Typhimurium; conditions: Salmonella enterica, read-out: IZ; summary of the method: as §1
[32] = system: Pseudomonas aeruginosa; experiment: Antimicrobial activity against Pseudomonas aeruginosa at 20 ug after 24 hrs by disk diffusion method; format: functional; conditions: read-out: IZ; summary of the method: as §1
[33] = system: Klebsiella pneumoniae; experiment: Antimicrobial activity against Klebsiella pneumoniae by broth microdilution assay; format: functional; summary of the method: as §3
[34] = system: Escherichia coli; experiment: Antimicrobial activity against Escherichia coli at 20 ug after 24 hrs by disk diffusion method; format: functional; conditions: read-out: IZ; summary of the method: as §1
[35] = Inhibition of DNA gyrase assessed as conversion of relaxed pBR322 to supercoiled form
Summary of the method: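 Supercoiling in 15 µL reactions: gyrase assay buffer, 150 ng relaxed pBR322, 2–3 µL purified DNA gyrase, 3 h at 37 °C (E. coli); stopped with 50% glycerol/0.25% bromophenol blue; 1% agarose in 1× TBE pH 8.3, 90 V 3 h; ethidium bromide stain; supercoiled band brightness by densitometry. Ciprofloxacin comparator.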

[36] = system: Escherichia coli; experiment: Antimicrobial activity against Escherichia coli at 15 ug after 24 hrs by disk diffusion method; format: functional; conditions: read-out: IZ; summary of the method: as §1
[37] = system: Escherichia coli; experiment: Antimicrobial activity against Escherichia coli at 10 ug after 24 hrs by disk diffusion method; format: functional; conditions: read-out: IZ; summary of the method: as §1
[38] = Inhibition of DNA gyrase assessed as pBR322 DNA relaxation at 5 uM; summary of the method: as §2

Cn1c(=O)c2cc3n(c2n(C)c1=O)CC1C3Nc2ccc(Cl)cc2C1(C)C (centres undefined)
zone of inhibition at 10 µg/disc [1]: 16 mm
zone of inhibition at 15 µg/disc [2]: 30 mm
zone of inhibition at 15 µg/disc [3]: 26 mm
Activity [4]: Active
Activity [5]: Active
zone of inhibition at 25 µg/disc [6]: 23 mm
zone of inhibition at 25 µg/disc [7]: 9 mm
zone of inhibition at 25 µg/disc [8]: 24 mm
zone of inhibition at 15 µg/disc [9]: 16 mm
zone of inhibition at 20 µg/disc [10]: 34 mm
zone of inhibition at 15 µg/disc [11]: 18 mm
MIC50 [12]: 0.25 µg/mL (≈ 0.65 µM)
MIC90 [12]: 1.2 µg/mL (≈ 3.12 µM)
zone of inhibition at 15 µg/disc [13]: 6 mm
zone of inhibition at 25 µg/disc [14]: 36 mm
zone of inhibition at 5 µg/disc [15]: 10 mm
zone of inhibition at 10 µg/disc [16]: 14 mm
zone of inhibition at 5 µg/disc [17]: 10 mm
MIC50 [18]: 0.09 µg/mL (≈ 0.234 µM)
MIC90 [18]: 0.15 µg/mL (≈ 0.39 µM)
zone of inhibition at 5 µg/disc [19]: 20 mm
MIC50 [20]: 0.25 µg/mL (≈ 0.65 µM)
zone of inhibition at 25 µg/disc [21]: 36 mm
zone of inhibition at 20 µg/disc [22]: 30 mm
zone of inhibition at 20 µg/disc [23]: 7 mm
zone of inhibition at 5 µg/disc [24]: 20 mm
zone of inhibition at 25 µg/disc [25]: 23 mm
MIC50 [26]: 0.06 µg/mL (≈ 0.156 µM)
MIC90 [26]: 0.25 µg/mL (≈ 0.65 µM)
zone of inhibition at 20 µg/disc [27]: 22 mm
MIC50 [28]: 0.125 µg/mL (≈ 0.325 µM)
MIC90 [28]: 1 µg/mL (≈ 2.6 µM)
zone of inhibition at 10 µg/disc [29]: 24 mm
zone of inhibition at 10 µg/disc [30]: 26 mm
zone of inhibition at 5 µg/disc [31]: 10 mm
zone of inhibition at 20 µg/disc [32]: 20 mm
MIC50 [33]: 0.125 µg/mL (≈ 0.325 µM)
MIC90 [33]: 2 µg/mL (≈ 5.2 µM)
zone of inhibition at 20 µg/disc [34]: 20 mm
Activity [35]: Active
zone of inhibition at 15 µg/disc [36]: 18 mm
zone of inhibition at 10 µg/disc [37]: 16 mm

O=C1c2ccccc2C(=O)C12Nc1ccc(Br)cc1[C@H]1OCCC[C@H]12
zone of inhibition at 10 µg/disc [1]: 10 mm
zone of inhibition at 15 µg/disc [2]: 13 mm
zone of inhibition at 15 µg/disc [3]: 10 mm
zone of inhibition at 25 µg/disc [6]: 13 mm
zone of inhibition at 25 µg/disc [7]: 10 mm
zone of inhibition at 25 µg/disc [8]: 16 mm
zone of inhibition at 15 µg/disc [9]: 16 mm
zone of inhibition at 20 µg/disc [10]: 14 mm
zone of inhibition at 15 µg/disc [11]: 13 mm
MIC50 [12]: 5 µg/mL (≈ 12.6 µM)
MIC90 [12]: 5 µg/mL (≈ 12.6 µM)
zone of inhibition at 15 µg/disc [13]: 8 mm
zone of inhibition at 25 µg/disc [14]: 16 mm
zone of inhibition at 5 µg/disc [15]: 8 mm
zone of inhibition at 10 µg/disc [16]: 14 mm
zone of inhibition at 5 µg/disc [17]: 10 mm
MIC50 [18]: 1.64 µg/mL (≈ 4.12 µM)
MIC90 [18]: 2.5 µg/mL (≈ 6.28 µM)
zone of inhibition at 5 µg/disc [19]: 8 mm
MIC50 [20]: 64 µg/mL (≈ 161 µM)
MIC90 [20]: 64 µg/mL (≈ 161 µM)
zone of inhibition at 25 µg/disc [21]: 14 mm
zone of inhibition at 20 µg/disc [22]: 12 mm
zone of inhibition at 20 µg/disc [23]: 9 mm
zone of inhibition at 5 µg/disc [24]: 8 mm
zone of inhibition at 25 µg/disc [25]: 23 mm
MIC50 [26]: 2 µg/mL (≈ 5.02 µM)
MIC90 [26]: 4 µg/mL (≈ 10 µM)
zone of inhibition at 20 µg/disc [27]: 14 mm
MIC50 [28]: 1 µg/mL (≈ 2.51 µM)
MIC90 [28]: 8 µg/mL (≈ 20.1 µM)
zone of inhibition at 10 µg/disc [29]: 9 mm
zone of inhibition at 10 µg/disc [30]: 10 mm
zone of inhibition at 5 µg/disc [31]: 8 mm
zone of inhibition at 20 µg/disc [32]: 20 mm
MIC50 [33]: 0.25 µg/mL (≈ 0.628 µM)
MIC90 [33]: 4 µg/mL (≈ 10 µM)
zone of inhibition at 20 µg/disc [34]: 12 mm
Activity [35]: Active
zone of inhibition at 15 µg/disc [36]: 10 mm
Activity [38]: inactive
zone of inhibition at 10 µg/disc [37]: 9 mm
